# Screening data as filed in PubChem BioAssay.
# Compounds with a hit are over-represented: about 0.77% of the library has one in this group of screens.
# mIAP inh – blocks mouse intestinal alkaline phosphatase. purified mouse IAP, CDP-Star luminescence, 30 min. inhibition, % at 10 µM. AID 2806. 330,000 compounds, 0.2% hits;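 active means inhibition of at least 40% at 10 µM in the primary screen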;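 further: plate controls were DMSO with enzyme for no effect and no enzyme wells for full effect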
# hIAP block – blocks human intestinal alkaline phosphatase; AID 2544; P09923; 330,000 compounds, 0.12% hits; inhibition, % at 10 µM; purified IAP, CDP-Star luminescence, 30 min;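 active means inhibition reaching a set limit with compound at 10 µM in the primary screen, cut at about 35% in these data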;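 further: plate controls were DMSO wells with enzyme for no effect and no-enzyme buffer wells for full effect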
# Target sequence (P09923 whole entry, looked up): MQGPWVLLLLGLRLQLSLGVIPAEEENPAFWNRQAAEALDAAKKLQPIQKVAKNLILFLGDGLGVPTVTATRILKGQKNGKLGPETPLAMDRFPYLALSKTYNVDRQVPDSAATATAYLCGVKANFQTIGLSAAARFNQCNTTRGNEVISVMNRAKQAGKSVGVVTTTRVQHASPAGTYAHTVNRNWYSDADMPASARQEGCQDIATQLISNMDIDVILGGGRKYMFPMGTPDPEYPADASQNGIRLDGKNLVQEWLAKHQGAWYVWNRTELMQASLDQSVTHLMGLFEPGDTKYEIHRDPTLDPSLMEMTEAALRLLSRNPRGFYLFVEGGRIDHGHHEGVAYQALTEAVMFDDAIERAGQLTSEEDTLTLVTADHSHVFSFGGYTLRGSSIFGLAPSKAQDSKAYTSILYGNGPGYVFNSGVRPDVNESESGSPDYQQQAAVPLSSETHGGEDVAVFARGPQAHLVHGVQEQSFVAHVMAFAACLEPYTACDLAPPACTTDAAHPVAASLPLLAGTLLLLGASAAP
# mIAP activ – mouse IAP activation. muIAP, CDP-Star luminescence, 30 min; stronger effect = higher value; 1 = vehicle-only enzyme signal, 0 = enzyme-free wells. activation factor at 10 µM. 330,000 compounds, 0.24% hits. AID 2805;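 active means activation factor of at least 2 at 20 µM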
#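 System: Mouse IAP enzyme | Also added: CDP-Star substrate | Dosing: Compounds dispensed in DMSO | Schedule: 30 min enzyme-substrate-compound incubation at room temperature | Technique: Chemiluminescence readout | Control set: DMSO-only wells and no-enzyme negative control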
# bIAP inh – intestinal alkaline phosphatase (bovine) inhibition. purified bovine IAP, CDP-star luminescence, 30 min. inhibition, % at 20 µM. 190,000 tested, under 10 active. AID 1019;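 active means over 50% inhibition of intestinal alkaline phosphatase at 20 µM in the single-dose screen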
#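 Incubation: 30 min reaction at room temperature / Material: purified bovine intestinal alkaline phosphatase (IAP) enzyme / Input: enzyme at 1/65,000,000 dilution / Dosing: 20 µM single dose / Signal: CDP-star luminescence signal / Reagent: CDP-star chemiluminescent phosphatase substrate, 30 µM final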
# bIAP act – intestinal alkaline phosphatase (bovine) activation; purified bovine IAP, CDP-star luminescence, 30 min; stronger effect = higher value; fold of DMSO-control signal, blank-subtracted; activation factor at 20 µM; 200,000 compounds, 0.17% hits;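 active means activation factor of 2 or more at 20 µM, a signal rise over negative controls twice the positive control's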
# hIAP act – human IAP activation | purified human IAP, CDP-Star luminescence, 30 min; stronger effect = higher value; 1 = vehicle-only enzyme, 0 = enzyme-free background | 330,000 compounds, 0.16% hits | activation factor at 10 µM;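 active means activation factor of the enzyme at least 2-fold when tested at 20 µM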
# hIAP act conf – human IAP activation confirmation | activation (%Activity, negative = activation), % at 8.3 µM | 880 compounds, 10% hits | purified IAP, CDP-Star luminescence, 30 min; stronger effect = lower value | AID 434926 | shares compounds with hIAP act;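 active means at least twofold enzyme activation in any of six single-dose repeats, which the averaged readout prints as negative percent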
# An asterisk follows results filed as active; . = no result given.
SMILES,mIAP inh,hIAP block,mIAP activ,bIAP inh,bIAP act,hIAP act,hIAP act conf
COC(=O)c1[nH]c2ccccc2c1NC(=O)CN1CCCCCC1,4.2,-6.8,0.958,-17.1,1.2,1.07,.
Cc1nc2scc(C)n2c(=O)c1S(=O)(=O)Nc1ccc(N2CCOCC2)cc1,0.8,23.3,0.992,.,.,0.767,.
Cc1cccc(C)c1NC(=O)CNC(=O)CCC(=O)c1cccs1,11.2,-12.4,0.888,1.5,1,1.12,.
CSCCC(NS(=O)(=O)c1ccccc1F)C(=O)NNC(=O)c1csc(N2CCOCC2)n1 (centres undefined),29.4,-164.5,0.706,.,.,2.65*,72.3
Cc1cc(C)cc(OCC(=O)NNC(=O)c2cc(C)[nH]n2)c1,-5.5,-106.9,1.05,-20.6,1.2,2.07*,-94.6*
COc1cc(/C=C2\SC(=S)N(N(C)c3ccccc3)C2=O)ccc1O,30.5,41.4*,0.695,.,.,0.586,60.4
CCSc1ccccc1C(=O)NC1CCCCC1,-9.0,-15.8,1.09,6.5,0.9,1.16,.
CN1CCS/C1=C/C=C1\SC(=S)N(CC(=O)O)C1=O,29.7,27.1,0.703,.,0.4,0.729,.
CC1CCN(Cc2nnnn2CCCC(=O)N(C)C2CCOC2)CC1 (centres undefined),-4.2,-15.5,1.04,.,.,1.16,.
O=C(C1CCN(C2CC(=O)N(c3cccc(Cl)c3)C2=O)CC1)N1CCCC1 (centres undefined),-9.5,-193.8,1.09,-3.8,1,2.94*,-27.0
CCOc1c(Br)cc(/C=C(\C#N)C(=O)NC2CC2)cc1OC,1.2,40.6*,0.988,.,.,0.594,5.1
O=[N+]([O-])c1ccc(N2N=C(c3ccccc3)CC2c2ccccc2O)cc1 (centres undefined),19.3,37.6*,0.807,.,.,0.624,-50.3
O=C(Nc1ccncc1)Nc1cccc(C(F)(F)F)c1,-7.8,-2.7,1.08,.,.,1.03,.
Cc1cc(C(=O)NNC(=O)COc2ccccc2Cl)n[nH]1,11.7,-213.7,0.883,.,.,3.14*,8.0
O=C(CC(c1ccccc1)c1ccccc1)Nc1ncn[nH]1,-40.1,-145.5,1.4,-230.9,3.3*,2.46*,-7.2
COc1ccc(Oc2nc(-c3cccnc3)nc3ccccc23)cc1,3.9,9.5,0.961,.,.,0.905,.
CN(C(=O)CSc1ncccc1C(=O)O)c1ccccc1,-1.3,36.0*,1.01,11.1,0.9,0.64,4.2
COC(=O)c1c(N2C(=O)[C@H]3[C@@H](C2=O)[C@]2(C(=O)Nc4ccc(C)cc42)N2CCC[C@@H]32)sc(C)c1C,14.0,-0.1,0.86,9.6,0.9,1,.
Cc1[nH]c2ccccc2c1C(=O)C(=O)NCCc1ccc(S(N)(=O)=O)cc1,-1.3,0.7,1.01,5.3,0.9,0.993,.
O=C(NCC1CCCO1)C(=O)N/N=C/c1cc(Cl)ccc1O (centres undefined),-8.1,-100.3,1.08,.,.,2*,-15.5
CCOC(=O)c1cc(CC)sc1/N=C/C1=C(O)CC(C)(C)CC1=O,-1.3,0.8,1.01,-23.4,1.2,0.992,.
COc1cccc(CN2CCC(n3nccc3NC(=O)CCCc3ccccc3)CC2)c1,-66.1,-228.4,1.66,.,.,3.28*,-17.4
Cc1ccc(CC2CC(=O)N(c3ccc(C)cc3)C2=O)cc1 (centres undefined),-0.4,1.3,1,5.0,0.9,0.987,.
Cc1ccc(C(=O)Nc2ccncc2)cc1[N+](=O)[O-],3.3,-21.0,0.967,.,.,1.21,.
CCN1C(=O)[C@H]2[C@@H](c3ccc(OC)cc3)N3C(=O)CN(CCOC)C(=O)[C@@]3(Cc3ccccc3)[C@H]2C1=O,-0.4,7.4,1,.,.,0.926,.
SMILES,mIAP inh,hIAP block,mIAP activ,bIAP inh,bIAP act,hIAP act,hIAP act conf
Cc1ccc(SCCNC(=S)Nc2cc(C)ccc2C)cc1,-54.3,-2.6,1.54,.,0.4,1.03,.
CC1CN(C(=O)/C(C#N)=C2\N=C(NC(=O)c3ccc(F)cc3)c3ccccc32)CC(C)O1 (centres undefined),3.2,13.7,0.968,.,.,0.863,.
CCN(CC)C(=O)c1nc[nH]c1C(=O)N1CCN(c2ccccc2)CC1,-0.6,21.5,1.01,.,.,0.785,.
O=C(CNC(=S)N(CCCN1CCOCC1)Cc1cccs1)NCc1ccccc1,-11.5,-206.7,1.11,.,.,3.07*,5.5
COc1ccc(NCc2ccc(OC)c(OC)c2)cc1,7.1,37.8*,0.929,0.5,1,0.622,-29.8
N#C/C(=C\c1ccccc1Cl)C(=O)NC(=O)Oc1ccccc1,0.2,11.0,0.998,9.0,0.9,0.89,.
CC1CCCC/C1=N/Nc1ccc([N+](=O)[O-])cc1[N+](=O)[O-] (centres undefined),18.9,37.2*,0.811,.,0.1,0.628,7.8
CCn1c(S(=O)(=O)O)nc2ccccc21,-5.4,-11.9,1.05,.,.,1.12,.
O=C(Nc1ccncc1)c1ccc(NS(=O)(=O)c2ccc3[nH]c(=O)[nH]c3c2)cc1,1.4,12.1,0.986,.,.,0.879,.
CCC(NC(=S)NC1CCCCC1)c1ccc(C(C)C)cc1 (centres undefined),-467.0,-310.7,5.67*,.,.,4.11*,-24.1*
Nc1ccc(S(=O)(=O)N2CCc3ccccc32)cc1,-3.2,38.1*,1.03,.,.,0.619,-25.7
Cc1ccc(CCNC(=O)CC(C)CC2=NS(=O)(=O)c3ccccc3N2)cc1 (centres undefined),3.9,8.2,0.961,.,.,0.918,.
CCNC(=S)N1C2CCC1CC(NC(=O)Nc1ccc(C(=O)OCC)cc1)C2 (centres undefined),-56.3,7.7,1.56,-11.5,1.1,0.923,.
NNC(=O)c1nc[nH]c1C(=O)Nc1ccccn1,6.0,-102.2,0.94,-67.6,1.7,2.02*,-4.9
CN(N=Nc1ccc([N+](=O)[O-])cc1)c1ccccc1,19.4,15.2,0.806,6.1,0.9,0.848,.
O=C1CC(=O)N(Cc2cccs2)C(=O)N1,0.6,13.6,0.994,4.4,1,0.864,.
COc1ccc(C(=O)NCc2nnc(SCC(=O)N3CCc4ccccc43)n2Cc2ccccc2)cc1,-6.6,-9.6,1.07,3.9,1,1.09,.
CCn1cc(CNCc2cn(-c3ccccc3C)nc2-c2ccc(OC)c(F)c2)cn1,4.1,5.1,0.959,0.1,1,0.949,.
Cc1nc(-c2ccc(S(=O)(=O)N3CCCN(CCc4ccccc4)CC3)s2)cs1,13.2,-127.0,0.868,.,.,2.27*,-3.0
CCSC(=O)N(CC)CC(=O)Nc1c(CC)cccc1CC,-5.4,-8.4,1.05,10.3,0.9,1.08,.
CCCCNCCCCOc1ccccc1,-4.1,-109.9,1.04,21.6,0.8,2.1*,-70.2
CC(=O)N1CCOc2ccc(S(=O)(=O)N3CCCC(C)C3)cc21 (centres undefined),-8.4,43.2*,1.08,.,.,0.568,54.0
